Assay results reported in ChEMBL document CHEMBL3603808, “Discovery and structure of a new inhibitor scaffold of the autophagy initiating kinase ULK1” (Bioorg Med Chem, 2015).
The source made the active and inactive calls. No cut-off for these calls is given here.

Columns and labels:
HeLa = assay: Inhibition of autophagy in human HeLa cells assessed as induction of LC3-I protein accumulation at 4 uM incubated for 24 hrs by immunoblotting method; type: functional, cell-based
Outline: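 HeLa cells were grown in DMEM with 10% FBS to about 50% confluency, then given 4 µM compound or DMSO for 24 h. Cold-PBS wash, lysis in TBS pH 7.6 with 1% Triton-X, 0.2% SDS and protease/phosphatase inhibitors. Lysates were protein-normalized and immunoblotted for LC3-I/LC3-II, with actin as loading control.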

[1] = target: T1, Serine/threonine-protein kinase ULK1 (Homo sapiens, UniProt O75385); assay: Inhibition of SUMO-tagged ULK1 (unknown origin) kinase domain expressed in KRX cells using [32P]-gamma-ATP and myelin basic protein substrate incubated for 7 mins; type: cell-based
T1 sequence (O75385 whole entry): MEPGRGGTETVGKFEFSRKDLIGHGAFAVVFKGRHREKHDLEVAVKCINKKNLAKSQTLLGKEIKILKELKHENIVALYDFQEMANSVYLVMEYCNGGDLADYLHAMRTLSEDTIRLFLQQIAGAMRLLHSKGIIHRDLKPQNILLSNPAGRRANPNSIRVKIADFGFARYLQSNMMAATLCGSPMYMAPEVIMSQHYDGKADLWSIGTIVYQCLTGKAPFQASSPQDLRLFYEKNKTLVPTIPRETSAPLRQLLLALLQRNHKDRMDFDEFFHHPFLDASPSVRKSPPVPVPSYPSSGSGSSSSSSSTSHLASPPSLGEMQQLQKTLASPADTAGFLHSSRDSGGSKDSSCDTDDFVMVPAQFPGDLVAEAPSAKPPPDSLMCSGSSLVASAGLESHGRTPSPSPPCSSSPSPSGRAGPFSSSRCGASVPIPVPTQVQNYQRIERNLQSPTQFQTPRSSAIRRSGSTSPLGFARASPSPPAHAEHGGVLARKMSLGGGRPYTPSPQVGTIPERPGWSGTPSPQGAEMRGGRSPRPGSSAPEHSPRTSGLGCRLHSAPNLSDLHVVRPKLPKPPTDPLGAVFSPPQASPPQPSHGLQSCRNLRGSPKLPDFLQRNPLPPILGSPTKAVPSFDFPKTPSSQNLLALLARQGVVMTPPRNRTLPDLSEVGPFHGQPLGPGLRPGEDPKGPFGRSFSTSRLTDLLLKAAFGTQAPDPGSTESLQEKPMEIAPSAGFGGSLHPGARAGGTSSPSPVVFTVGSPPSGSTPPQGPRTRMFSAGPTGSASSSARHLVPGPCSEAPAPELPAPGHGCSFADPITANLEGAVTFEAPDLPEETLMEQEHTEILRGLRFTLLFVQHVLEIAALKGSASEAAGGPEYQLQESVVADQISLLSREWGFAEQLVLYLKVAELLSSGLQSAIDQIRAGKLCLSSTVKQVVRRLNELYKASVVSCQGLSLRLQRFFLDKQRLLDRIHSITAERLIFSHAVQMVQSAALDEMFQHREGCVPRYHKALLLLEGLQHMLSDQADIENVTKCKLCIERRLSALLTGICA
Outline: (§1)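 Enzyme at 5 nM with 50 µM cold ATP, 0.05 µCi/µl 32P-γ-ATP and 20 µM myelin basic protein as substrate. Reactions were spotted onto nitrocellulose, washed three times in 1% phosphoric acid, dried and imaged by phosphorimager. IC50 from curve fitting; duplicate.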

[2] = target: T2, 3-phosphoinositide-dependent protein kinase 1 (Homo sapiens, UniProt O15530); assay: Inhibition of recombinant PDK1 (unknown origin) using PDK1tide substrate incubated for 7 mins
T2 sequence (O15530 whole entry): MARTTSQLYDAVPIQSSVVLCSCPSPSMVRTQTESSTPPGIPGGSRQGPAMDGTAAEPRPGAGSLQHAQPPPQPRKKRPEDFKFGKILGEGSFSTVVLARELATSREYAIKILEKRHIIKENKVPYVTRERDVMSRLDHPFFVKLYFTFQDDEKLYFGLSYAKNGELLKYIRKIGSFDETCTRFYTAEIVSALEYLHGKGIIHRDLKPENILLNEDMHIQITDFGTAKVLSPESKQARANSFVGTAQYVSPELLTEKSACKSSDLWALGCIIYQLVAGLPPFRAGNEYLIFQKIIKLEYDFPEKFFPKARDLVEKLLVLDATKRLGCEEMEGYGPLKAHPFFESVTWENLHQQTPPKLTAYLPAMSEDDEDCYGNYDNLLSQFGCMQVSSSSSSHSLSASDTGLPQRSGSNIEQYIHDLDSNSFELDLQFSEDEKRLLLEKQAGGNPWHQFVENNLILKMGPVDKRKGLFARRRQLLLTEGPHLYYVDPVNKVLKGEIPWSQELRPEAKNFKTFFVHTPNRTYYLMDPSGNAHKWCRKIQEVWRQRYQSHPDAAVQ
Outline: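 Recombinant PDK1 at 5 nM with 50 µM synthetic PDK1tide in 50 mM HEPES pH 7.5, 10 mM MgCl2, 1 mg/ml BSA, 0.02% Triton-X and 50 µM DTT. Stopped after 7 min by spotting onto nitrocellulose, washed three times in 1% phosphoric acid and phosphorimaged. IC50 from curve fitting; duplicate.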

[3] = target: T3, Serine/threonine-protein kinase ULK2 (Homo sapiens, UniProt Q8IYT8); assay: Inhibition of SUMO-tagged ULK2 (unknown origin) kinase domain expressed in KRX cells using [32P]-gamma-ATP and myelin basic protein substrate incubated for 7 mins; type: single protein; outline: as §1
T3 sequence (Q8IYT8 whole entry): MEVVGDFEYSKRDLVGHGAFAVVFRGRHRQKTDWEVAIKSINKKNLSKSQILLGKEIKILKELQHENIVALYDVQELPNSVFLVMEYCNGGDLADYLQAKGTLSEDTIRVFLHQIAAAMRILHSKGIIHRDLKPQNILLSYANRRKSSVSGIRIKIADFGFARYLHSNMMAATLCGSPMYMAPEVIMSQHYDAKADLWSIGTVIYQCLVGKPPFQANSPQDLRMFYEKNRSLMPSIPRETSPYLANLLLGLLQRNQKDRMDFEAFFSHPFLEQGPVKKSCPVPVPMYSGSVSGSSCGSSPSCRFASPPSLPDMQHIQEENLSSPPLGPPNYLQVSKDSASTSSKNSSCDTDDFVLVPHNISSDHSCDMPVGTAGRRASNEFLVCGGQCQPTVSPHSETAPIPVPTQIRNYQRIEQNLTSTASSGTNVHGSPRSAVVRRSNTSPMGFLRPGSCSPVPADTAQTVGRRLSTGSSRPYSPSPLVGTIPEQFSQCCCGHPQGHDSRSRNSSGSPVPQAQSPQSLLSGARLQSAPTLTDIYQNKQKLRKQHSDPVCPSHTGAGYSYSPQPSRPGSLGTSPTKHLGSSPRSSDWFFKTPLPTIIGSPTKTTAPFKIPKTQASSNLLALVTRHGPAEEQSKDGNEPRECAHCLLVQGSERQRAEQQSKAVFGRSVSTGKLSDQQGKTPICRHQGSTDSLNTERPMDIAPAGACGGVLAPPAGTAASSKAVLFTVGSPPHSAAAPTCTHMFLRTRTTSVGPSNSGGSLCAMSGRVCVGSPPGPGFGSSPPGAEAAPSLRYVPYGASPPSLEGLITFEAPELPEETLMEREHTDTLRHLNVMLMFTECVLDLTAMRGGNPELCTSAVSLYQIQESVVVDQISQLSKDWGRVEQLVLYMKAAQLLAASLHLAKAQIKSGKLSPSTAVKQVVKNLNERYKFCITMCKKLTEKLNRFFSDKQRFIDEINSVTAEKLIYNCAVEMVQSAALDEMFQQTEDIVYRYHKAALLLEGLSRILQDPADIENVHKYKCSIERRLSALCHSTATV

IC50 [1] [µM] | IC50 [2] [µM] | IC50 [3] [µM] | Compound | Activity (HeLa)
0.087 | 0.065 | 0.31 | O=C(NCCCNc1nc(Nc2cccc(NC(=O)N3CCCC3)c2)ncc1I)c1cccs1 [BX-795] | Active
– | 0.421 | – | O=C(NCCCNc1nc(Nc2cccc(CN3CCOCC3)c2)ncc1C1CC1)C1CCC1 | Active
0.067 | 0.056 | 0.2 | O=C(NCCCNc1nc(Nc2cccc(NC(=O)N3CCCC3)c2)ncc1I)C1CC1 | Active
